# Data published in ChEMBL document CHEMBL1126267, “A novel synthesis and potent antiinflammatory activity of 4-hydroxy-2(1H)-oxo-1-phenyl-1,8-naphthyridine-3-carboxamides” (1992).
# Key:
# Format in all cases: functional
# Conditions in all cases: route oral
# Rattus norvegicus [1] = experiment: Compound was tested for the inhibition of rat reversed passive Arthus pleurisy after peroral administration of 100 mg/kg dose at 3.36*10e6 no of cells with 3.86*10e6 cells of control
# How it was run: (§1)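 Male Wistar rats (about 250 g) were given compound orally before the antiserum. Under ether anesthesia, 0.2 mL rabbit anti-egg albumin antiserum was injected intrapleurally. After 30 min, egg albumin (15 mg/100 g body weight in 0.1 mL saline) was given iv. Rats were killed 4.5 h later and the thoracic cavity was rinsed with 5 mL saline. Exudate volume and infiltrated cell number were measured, with inhibition % versus controls as mean ± SEM.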
# Rattus norvegicus [2] = experiment: Inhibition of Zymosan-induced rat's paw edema(ZPE) after peroral administration of 100 mg/kg dose.
# How it was run: (§2)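 Male Wistar rats (about 150 g) were dosed orally with compound suspended in 5% arabic gum, 1 h before a subplantar hind-paw injection of 0.1 mL saline. The irritant was 1% zymosan for 33 or 1% λ-carrageenin for 34. Paw volume was measured by plethysmograph before dosing and at 4 h (zymosan) or 3 h (carrageenin). Swelling is relative to initial volume, as mean ± SEM. % inhibition is versus the control group's mean swelling.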
# Rattus norvegicus [3] = experiment: Antiinflammatory activity on Carrageenan rat's paw edema(CPE) after peroral administration of 100 mg/kg dose with control swelling of 90.0%
# Rattus norvegicus [4] = experiment: Antiinflammatory activity on Zymosan-induced rat's paw edema(ZPE) after peroral administration of 100 mg/kg dose with control swelling of 85.5%
# How it was run: (§3)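 Male Wistar rats weighing about 150 g were dosed orally with compound suspended in 5% arabic gum. 1 h later, 1% zymosan in 0.1 mL saline was injected subplantarly into the hind paw. Paw volume was measured by plethysmograph before dosing and 4 h after zymosan, with edema as the volume difference. Inhibition % was derived from mean swelling versus the control group.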
# Rattus norvegicus [5] = experiment: Compound was tested for the inhibition of rat reversed passive Arthus pleurisy after peroral administration of 100 mg/kg dose at 0.66 mL of exudate volume with 0.79 mL of control (injected intrapleurally); how it was run: as §1
# Rattus norvegicus [6] = experiment: Inhibition of carrageenan-induced rat's paw edema (CPE) after peroral administration of 100 mg/kg dose.; how it was run: as §2
# Rattus norvegicus [7] = experiment: Compound was tested for the inhibition of rat reversed passive Arthus pleurisy after peroral administration of 10 mg/kg dose at 0.44 mL of exudate volume with 0.55 mL of control (injected intrapleurally); how it was run: as §1
# Rattus norvegicus [8] = experiment: Compound was tested for the inhibition of rat reversed passive Arthus pleurisy after peroral administration of 10 mg/kg dose at 3.2*10e6 no of cells with 2.77*10e6 cells of control; how it was run: as §1
# Rattus norvegicus [9] = experiment: Compound was tested for the inhibition of rat reversed passive Arthus pleurisy after peroral administration of 3 mg/kg dose at 0.59 mL of exudate volume with 0.55 mL of control (injected intrapleurally)
# How it was run: (§4)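 Male Wistar rats (about 250 g) under ether received 0.2 mL rabbit anti-egg-albumin antiserum intrapleurally. Thirty min later they got 15 mg EA/100 g body weight in 0.1 mL saline iv. Compounds were given orally beforehand. Rats were killed 4.5 h after induction and the thoracic cavity rinsed with 5 mL saline. Exudate volume and infiltrated cell count were read as mean ± SE. % inhibition is versus control.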
# Rattus norvegicus [10] = experiment: Compound was tested for the inhibition of rat reversed passive Arthus pleurisy after peroral administration of 3 mg/kg dose at 4.01*10e6 no of cells with 2.77*10e6 cells of control; how it was run: as §4
# Rattus norvegicus [11] = experiment: Compound was tested for the inhibition of rat reversed passive Arthus pleurisy after peroral administration of 100 mg/kg dose at 5.76*10e6 no of cells with 7.4*10e6 cells of control; how it was run: as §4
# Rattus norvegicus [12] = experiment: Antiinflammatory activity on Carrageenan rat's paw edema(CPE) after peroral administration of 100 mg/kg dose with control swelling of 73.7%
# Rattus norvegicus [13] = experiment: Antiinflammatory activity on Zymosan-induced rat's paw edema(ZPE) after peroral administration of 100 mg/kg dose with control swelling of 61.0%; how it was run: as §3
# Rattus norvegicus [14] = experiment: Compound was tested for the inhibition of rat reversed passive Arthus pleurisy after peroral administration of 100 mg/kg dose at 0.66 mL of exudate volume with 0.82 mL of control (injected intrapleurally); how it was run: as §1
# Rattus norvegicus [15] = experiment: Compound was tested for the inhibition of rat reversed passive Arthus pleurisy after peroral administration of 100 mg/kg dose at 3.82*10e6 no of cells with 3.62*10e6 cells of control; how it was run: as §4
# Rattus norvegicus [16] = experiment: Compound was tested for the inhibition of rat reversed passive Arthus pleurisy after peroral administration of 100 mg/kg dose at 0.72 mL of exudate volume with 0.54 mL of control (injected intrapleurally); how it was run: as §1
# Rattus norvegicus [17] = experiment: Antiinflammatory activity on Carrageenan rat's paw edema(CPE) after peroral administration of 100 mg/kg dose with control swelling of 64.2%
# Rattus norvegicus [18] = experiment: Antiinflammatory activity on Zymosan-induced rat's paw edema(ZPE) after peroral administration of 100 mg/kg dose with control swelling of 71.7%; how it was run: as §3
# Rattus norvegicus [19] = experiment: Compound was tested for the inhibition of rat reversed passive Arthus pleurisy after peroral administration of 100 mg/kg dose at 0.65 mL of exudate volume with 0.86 mL of control (injected intrapleurally); how it was run: as §1
# Rattus norvegicus [20] = experiment: Compound was tested for the inhibition of rat reversed passive Arthus pleurisy after peroral administration of 100 mg/kg dose at 3.02*10e6 no of cells with 3.86*10e6 cells of control; how it was run: as §1
# Rattus norvegicus [21] = experiment: Compound was tested for the inhibition of rat reversed passive Arthus pleurisy after peroral administration of 100 mg/kg dose at 3.37*10e6 no of cells with 3.62*10e6 cells of control; how it was run: as §4
# Rattus norvegicus [22] = experiment: Compound was tested for the inhibition of rat reversed passive Arthus pleurisy after peroral administration of 100 mg/kg dose at 0.61 mL of exudate volume with 0.54 mL of control (injected intrapleurally); how it was run: as §1
# Rattus norvegicus [23] = experiment: Antiinflammatory activity on Carrageenan rat's paw edema(CPE) after peroral administration of 100 mg/kg dose with control swelling of 68.1%
# Rattus norvegicus [24] = experiment: Antiinflammatory activity on Zymosan-induced rat's paw edema(ZPE) after peroral administration of 100 mg/kg dose with control swelling of 62.0%; how it was run: as §3
# Rattus norvegicus [25] = experiment: Compound was tested for the inhibition of rat reversed passive Arthus pleurisy after peroral administration of 100 mg/kg dose at 3.22*10e6 no of cells with 3.86*10e6 cells of control; how it was run: as §1
# Rattus norvegicus [26] = experiment: Compound was tested for the inhibition of rat reversed passive Arthus pleurisy after peroral administration of 100 mg/kg dose at 0.82 mL of exudate volume with 0.86 mL of control (injected intrapleurally); how it was run: as §1
# Rattus norvegicus [27] = experiment: Compound was tested for the inhibition of rat reversed passive Arthus pleurisy after peroral administration of 100 mg/kg dose at 3.77*10e6 no of cells with 3.86*10e6 cells of control; how it was run: as §4
# Rattus norvegicus [28] = experiment: Compound was tested for the inhibition of rat reversed passive Arthus pleurisy after peroral administration of 100 mg/kg dose at 0.64 mL of exudate volume with 0.79 mL of control (injected intrapleurally); how it was run: as §1
# Rattus norvegicus [29] = experiment: Antiinflammatory activity on Carrageenan rat's paw edema(CPE) after peroral administration of 100 mg/kg dose with control swelling of 63.7%
# Rattus norvegicus [30] = experiment: Antiinflammatory activity on Zymosan-induced rat's paw edema(ZPE) after peroral administration of 100 mg/kg dose with control swelling of 69.5%; how it was run: as §3
# Rattus norvegicus [31] = experiment: Compound was tested for the inhibition of rat reversed passive Arthus pleurisy after peroral administration of 100 mg/kg dose at 1.19*10e6 no of cells with 7.4*10e6 cells of control; how it was run: as §1
# Rattus norvegicus [32] = experiment: Compound was tested for the inhibition of rat reversed passive Arthus pleurisy after peroral administration of 100 mg/kg dose at 0.28 mL of exudate volume with 0.82 mL of control (injected intrapleurally); how it was run: as §1
# Rattus norvegicus [33] = experiment: Antiinflammatory activity on Carrageenan rat's paw edema(CPE) after peroral administration of 100 mg/kg dose with control swelling of 71.9%
# Rattus norvegicus [34] = experiment: Antiinflammatory activity on Zymosan-induced rat's paw edema(ZPE) after peroral administration of 100 mg/kg dose with control swelling of 72.9%; how it was run: as §3
# Rattus norvegicus [35] = experiment: Compound was tested for the inhibition of rat reversed passive Arthus pleurisy after peroral administration of 100 mg/kg dose at 3.02*10e6 no of cells with 3.37*10e cells of control; how it was run: as §1
# Rattus norvegicus [36] = experiment: Compound was tested for the inhibition of rat reversed passive Arthus pleurisy after peroral administration of 100 mg/kg dose at 0.43 mL of exudate volume with 0.46 mL of control (injected intrapleurally); how it was run: as §1
# Rattus norvegicus [37] = experiment: Antiinflammatory activity on Carrageenan rat's paw edema(CPE) after peroral administration of 100 mg/kg dose with control swelling of 65.6%
compound,measurement,setting,value
O=C(Nc1cccc([N+](=O)[O-])c1)c1c(O)c2cccnc2n(-c2ccccc2)c1=O,inhibition in vivo at 100 mg/kg,Rattus norvegicus [1],15.4%
same,inhibition in vivo at 100 mg/kg,Rattus norvegicus [2],5.7%
same,Swelling,Rattus norvegicus [3],83.6%
same,Swelling,Rattus norvegicus [4],80.6%
same,inhibition in vivo at 100 mg/kg,Rattus norvegicus [5],19.1%
same,inhibition in vivo at 100 mg/kg,Rattus norvegicus [6],7.4%
COc1ccc2c(c1)c(CC(=O)O)c(C)n2C(=O)c1ccc(Cl)cc1 [INDOMETHACIN],inhibition in vivo at 10 mg/kg,Rattus norvegicus [7],23.9%
same,inhibition in vivo at 10 mg/kg,Rattus norvegicus [8],-20.9%
same,inhibition in vivo at 3 mg/kg,Rattus norvegicus [9],-8.7%
same,inhibition in vivo at 3 mg/kg,Rattus norvegicus [10],-60.2%
COc1ccc(NC(=O)c2c(O)c3cccnc3n(-c3ccccc3)c2=O)cn1,inhibition in vivo at 100 mg/kg,Rattus norvegicus [2],13.1%
same,inhibition in vivo at 100 mg/kg,Rattus norvegicus [11],22.2%
same,Swelling,Rattus norvegicus [12],72.3%
same,Swelling,Rattus norvegicus [13],53%
same,inhibition in vivo at 100 mg/kg,Rattus norvegicus [14],19.5%
same,inhibition in vivo at 100 mg/kg,Rattus norvegicus [6],-10.2%
CCCCNC(=O)c1c(O)c2cccnc2n(-c2ccccc2)c1=O,inhibition in vivo at 100 mg/kg,Rattus norvegicus [15],7.7%
same,inhibition in vivo at 100 mg/kg,Rattus norvegicus [2],12.8%
same,inhibition in vivo at 100 mg/kg,Rattus norvegicus [16],-36.7%
same,Swelling,Rattus norvegicus [17],51.1%
same,Swelling,Rattus norvegicus [18],62.5%
same,inhibition in vivo at 100 mg/kg,Rattus norvegicus [6],20.4%
Cc1cccc(NC(=O)c2c(O)c3cccnc3n(-c3ccccc3)c2=O)c1,inhibition in vivo at 100 mg/kg,Rattus norvegicus [2],14.2%
same,inhibition in vivo at 100 mg/kg,Rattus norvegicus [19],27.3%
same,Swelling,Rattus norvegicus [17],61.3%
same,Swelling,Rattus norvegicus [18],61.5%
same,inhibition in vivo at 100 mg/kg,Rattus norvegicus [6],4.5%
same,inhibition in vivo at 100 mg/kg,Rattus norvegicus [20],28.5%
O=C(NCc1ccccc1)c1c(O)c2cccnc2n(-c2ccccc2)c1=O,inhibition in vivo at 100 mg/kg,Rattus norvegicus [21],9.6%
same,inhibition in vivo at 100 mg/kg,Rattus norvegicus [22],-14.3%
same,inhibition in vivo at 100 mg/kg,Rattus norvegicus [2],1.6%
same,Swelling,Rattus norvegicus [23],60.4%
same,Swelling,Rattus norvegicus [24],60.3%
same,inhibition in vivo at 100 mg/kg,Rattus norvegicus [6],11.3%
O=C(Nc1cccc(Cl)c1)c1c(O)c2cccnc2n(-c2ccccc2)c1=O,inhibition in vivo at 100 mg/kg,Rattus norvegicus [25],21.7%
same,inhibition in vivo at 100 mg/kg,Rattus norvegicus [26],5.2%
same,inhibition in vivo at 100 mg/kg,Rattus norvegicus [2],7.6%
same,Swelling,Rattus norvegicus [3],77.9%
same,Swelling,Rattus norvegicus [4],79%
same,inhibition in vivo at 100 mg/kg,Rattus norvegicus [6],13.4%
O=C(Nc1nccs1)c1c(O)c2cccnc2n(-c2ccccc2)c1=O,inhibition in vivo at 100 mg/kg,Rattus norvegicus [27],15.4%
same,inhibition in vivo at 100 mg/kg,Rattus norvegicus [28],18.1%
same,inhibition in vivo at 100 mg/kg,Rattus norvegicus [2],4.6%
same,Swelling,Rattus norvegicus [29],69.9%
same,Swelling,Rattus norvegicus [30],66.3%
same,inhibition in vivo at 100 mg/kg,Rattus norvegicus [6],2.5%
Cc1cnccc1NC(=O)c1c(O)c2cccnc2n(-c2ccccc2)c1=O,inhibition in vivo at 100 mg/kg,Rattus norvegicus [2],26.9%
same,inhibition in vivo at 100 mg/kg,Rattus norvegicus [31],83.9%
same,inhibition in vivo at 100 mg/kg,Rattus norvegicus [32],65.9%
same,Swelling,Rattus norvegicus [33],64.6%
same,Swelling,Rattus norvegicus [34],53.3%
same,inhibition in vivo at 100 mg/kg,Rattus norvegicus [6],8.8%
O=C(NN1CCOCC1)c1c(O)c2cccnc2n(-c2ccccc2)c1=O,inhibition in vivo at 100 mg/kg,Rattus norvegicus [35],10.4%
same,inhibition in vivo at 100 mg/kg,Rattus norvegicus [36],14.6%
same,inhibition in vivo at 100 mg/kg,Rattus norvegicus [2],-8.5%
same,Swelling,Rattus norvegicus [37],82.8%
same,Swelling,Rattus norvegicus [13],66.2%
same,inhibition in vivo at 100 mg/kg,Rattus norvegicus [6],-26.2%
